Data set [1] has as its system H460 cells. Put plainly: JC-1 mitochondrial membrane potential assay. Type of data set: cell-based.
Data set [2] has as its system four NSCLC lines (NCI-H460, NCI-H1975, A549, HCC827). Put plainly: MTT cell viability assay, all four lines. Particulars: 72 h, read-out: IC50 values, range over four NSCLC lines. Type of data set: cell-based. In a few lines: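 Cells were exposed for 72 h, then viability was read by MTT. Test compound was dissolved in DMSO and diluted with water to 1% DMSO, giving at most 0.032% DMSO final in medium. A parallel run used stock in 10% (w/v) 2-HPβCD (≤0.008% final), with 0.008% 2-HPβCD vehicle controls. Cisplatin was dissolved in water. IC50 was the concentration giving 50% loss of viability versus control cells.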
On the technique in general: Formazan colour is commonly taken as a measure of viable cells.

Data set [3] in a line: Solubility in water, water/DMSO and 2-HPβCD solutions. Type of data set: physicochemical. Particulars: for behaviour on addition of water to the DMSO solution: final 1% DMSO in water.
Data set [4] relates to nine NSCLC lines. Put plainly: NCI-60 one-dose assay, average. It counts as cell-based, human. As to conditions: average over the NSCLC lines tested; single dose 10 μM. In a few lines:
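The NCI DTP ran the NCI-60 one-dose screen. Cells were plated at densities matched to doubling rate and incubated overnight, then exposed to 10 μM test compound for […]. Growth percentage came from protein density at the end versus the start of exposure. Values were averaged across the nine NSCLC lines.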

In data set [5] the test system is H460 cells. The data set can be described thus: Annexin V apoptosis assay. Type of data set: cell-based. The essentials:
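H460 cells in 6-well plates were treated with the test compound in 10% (w/v) 2-HPβCD aqueous solution or in DMSO. Controls were 2-HPβCD vehicle and cisplatin. Cells were stained with Annexin V-FITC plus propidium iodide and imaged by fluorescence microscopy (20× objective) at 12, 14, 17 and 20 h. Read-outs were green versus green+red fluorescence and membrane blebbing.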

The subject of data set [6] is C57BL/6 mice. Put plainly: Preliminary in vivo toxicity study.
For data set [7], the system named is DNA. The data set can be described thus: DNA interaction: viscosity and fluorescent intercalator displacement assays. It counts as binding.
Data set [8] deals with NCI-H226. The data set can be described thus: NCI-60 five-dose assay. Type of data set: cell-based, human. In a few lines: (§1)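 The NCI DTP ran the NCI-60 five-dose screen. Cells were exposed to the test compound at 10 nM, 100 nM, 1 μM, 10 μM and 100 μM. Read-outs were growth inhibition by 50% (GI50), total growth inhibition (TGI) and 50% lethal concentration (LC50), each relative to control cells.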

The subject of data set [9] is EKVZ. The data set can be described thus: NCI-60 five-dose assay. It counts as cell-based, human. In a few lines:
as §1

For data set [10], the system named is HOP-62. Put plainly: NCI-60 five-dose assay. It counts as cell-based, human. The essentials: as §1
The test system of data set [11] is NCI-H522. Put plainly: NCI-60 five-dose assay. It counts as cell-based, human. The essentials: as §1
The test system of data set [12] is A549/ATCC. Put plainly: NCI-60 five-dose assay. Type of data set: cell-based, human. In a few lines:
as §1

Data set [13] has as its system HOP-92. The data set can be described thus: NCI-60 five-dose assay. Type of data set: cell-based, human. The essentials:
as §1

Data set [14] relates to NCI-H460. The data set can be described thus: NCI-60 five-dose assay. It counts as cell-based, human. In a few lines:
as §1

For data set [15], the system named is H460 cells. As to conditions: cited from earlier work.

Molecules are shown by their SMILES.

Usually IC50 stands for the point on the concentration scale where inhibition reaches its midpoint. As a reminder, the TGI is the concentration giving total growth inhibition. Read a high TGI as lower sensitivity of the cells. As a reminder, the GI50 is the concentration that inhibits growth by half. Low values mean greater sensitivity of the cells, high ones lower sensitivity of the cells.

As to `N#CC(C#N)=NNc1cccc(Cl)c1` [CCCP, carbonylcyanide m-chlorophenylhydrazone, reference compound], the “mitochondrial potential versus media control cells” value in data set [1] (positive control) was “mitochondria potential was decreased”.

Regarding `Cc1n(Cc2ccc3ccccc3c2)cc[n+]1Cc1ccc2ccccc2c1.[Br-]` [Compound 1], the IC50 in data set [2] was in the range of 660 to 3500 nM. Also, the “behaviour on addition of water to the DMSO solution” value (from here on “behaviour on addition of water”) in [3] is reported as “slight precipitation”. Further, in data set [4], the “Growth % Average” value was found to be 21.19%.

`CCc1n(Cc2ccc3ccccc3c2)cc[n+]1Cc1ccc2ccccc2c1.[Br-]` [Compound 2]: the IC50 in [2] lay in the range of 660 to 3500 nM. For the same compound, the “red fluorescence (J-aggregates, intact MMP)” value is given as “apparent decrease in intensity” in data set [1] (20 μM, 1 hour versus 15 minutes); “minimal red fluorescence” in data set [1] (40 μM, 30 minutes); “minimal red fluorescence” in data set [1] (40 μM, 1 hour and 2.5 hours). For the same compound, the “time at which strong green fluorescence (Annexin V-FITC) was observed” value in data set [5] (40 μM, water/DMSO solution) stood at 1 h. Moreover, the figures for the “time of treatment at which blebbing occurs” value in data set [5] (2-HPβCD vehicle) and in data set [5] (DMSO vehicle) were 14 h and 3 h, respectively. The “mode of cell death” value in [5] (DMSO or 2-HPβCD vehicle, two independent trials) was “causes apoptosis”. Also, in [6] (15 mg/kg IP on day fourteen, two surviving mice), the “clinical observation the day after the second injection” value is “both animals were sacrificed due to lethargic movement”. Besides, in data set [6] (20 mg/kg IP), the “body weight after first injection” value was “sharp decrease in weight”. Moreover, the mortality entry in [6] (20 mg/kg IP on day zero in 20% 2-HPβCD, day two) is “one mouse from the experimental group was found deceased”. In addition, in [6] (20 mg/kg then 15 mg/kg IP), the overall toxicity entry is given as “quite toxic at the doses administered”. Also, in data set [6] (after second injection, 15 mg/kg IP on day fourteen), the average weight loss entry is “around 6%”. Besides, the “behaviour on addition of water” value in data set [3] was “remained soluble”. Further, the “Growth % Average” value in data set [4] worked out at 4.18%. Besides, the “interaction with DNA” value in data set [7] is on record as “little to no interaction with DNA”.

Regarding `CCCc1n(Cc2ccc3ccccc3c2)cc[n+]1Cc1ccc2ccccc2c1.[Br-]` [Compound 3], the IC50 in data set [2] is 660 to 3500 nM. Further, in data set [3], the “behaviour on addition of water” value is given as “remained soluble”. Also, in data set [4], the “Growth % Average” value is given as 2.33%.

In the case of `CCCCc1n(Cc2ccc3ccccc3c2)cc[n+]1Cc1ccc2ccccc2c1.[Br-]` [Compound 4], the TGI in data set [8] amounted to 2930 nM; in [9] (EKVZ), 3470 nM; in data set [10], 2750 nM; in data set [11], 1890 nM; in data set [12] (A549/ATCC), 3240 nM; in data set [13], 2350 nM. Further, in data set [14], the TGI stood at 2820 nM. In addition, the GI50 in [8] (Homo sapiens) was determined as 1350 nM; in [9] (Homo sapiens) it was 1350 nM; in data set [10] (Homo sapiens), 1290 nM; in data set [11] (Homo sapiens), 491 nM; in data set [12] (Homo sapiens, A549) it was 1670 nM; in data set [13] (Homo sapiens), 844 nM. Moreover, the concentration for 50% growth inhibition (GI50) in data set [14] (Homo sapiens) amounted to 1250 nM. Also, the IC50 in data set [2] is 660 to 3500 nM. Further, in [3], the “behaviour on addition of water” value is reported as “slight precipitation”. Moreover, the “Growth % Average” value in data set [4] is given as −1.36%.

Turning to `CC(C)c1n(Cc2ccc3ccccc3c2)cc[n+]1Cc1ccc2ccccc2c1.[Br-]` [Compound 5], in data set [2], the IC50 lay within 660 to 3500 nM. In data set [3] (10% 2-HPβCD by weight in water), the “solubility in 2-HPβCD solution” value is reported as “mostly soluble”. Moreover, the “behaviour on addition of water” value in [3] is “remained soluble”.

Regarding `Clc1c(Cl)[n+](Cc2ccc3ccccc3c2)cn1Cc1ccc2ccccc2c1.[Br-]` [IS23, 4,5-dichloro-1,3-bis(naphthalen-2-ylmethyl)imidazolium bromide], the “time of morphological changes (cell shrinkage, rounding, detachment)” value in data set [15] is on record as “within the first hour”.

These data come from publication PMC5575737 (Bioorganic & medicinal chemistry letters, 2017).
